Test results published in ChEMBL document CHEMBL1649165, “Activity profile in vitro of micafungin against Spanish clinical isolates of common and emerging species of yeasts and molds” (2009).
In brackets after ≈: the same amount, converted by molar mass. *1 amine or outer side, *2 acyl side, *3 side chain or, on linkers, in order; H or OH if unused. Where a SMILES comes first, the peptide text is derived from it. Bridges are numbered along the chain shown (N, C = ends). [ ]: non-standard residue; d: D form. The star is where a group is joined. hTyr(3S-OH,4S-OH,3'-OSO3H) = N[C@H](C(=O)O)[C@H](O)[C@@H](O)c1ccc(O)c(OS(=O)(=O)O)c1; Orn(4R-OH,5R-OH) = O=C([C@H](C[C@@H](O)[C@@H](O)N[*:3])N[*:1])[*:2]; Pro(3S-OH,4S-Me) = C[C@H]1CN[C@H](C(=O)O)[C@H]1O; X1 = CCCCCOc1ccc(-c2cc(-c3ccc(C(=O)*)cc3)no2)cc1; Gln(3R-OH) = NC(=O)C[C@@H](O)[C@H](N)C(=O)O; Hyp = O=C(O)[C@@H]1C[C@@H](O)CN1

Legend:
Format in all cases: functional
Candida tropicalis = test: Antimicrobial activity against Candida tropicalis by broth microdilution method
In short: (§1)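 Clinical isolates from human patients, tested by broth microdilution using the AFST-EUCAST reference procedure for fermentative yeasts. The MIC was read per that reference method.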

Nakaseomyces glabratus = test: Antimicrobial activity against Candida glabrata by broth microdilution method; in short: as §1
Pichia kudriavzevii = test: Antimicrobial activity against Candida krusei by broth microdilution method; in short: as §1
Clavispora lusitaniae = test: Antimicrobial activity against Candida lusitaniae by broth microdilution method; in short: as §1
Diutina rugosa = test: Antimicrobial activity against Candida rugosa by broth microdilution method; in short: as §1
Debaryomyces hansenii = test: Antimicrobial activity against Candida famata by broth microdilution method; in short: as §1
[Candida] inconspicua = Antimicrobial activity against Candida inconspicua by broth microdilution method; details: Pichia inconspicua; in short: as §1
[Candida] zeylanoides = Antimicrobial activity against Candida zeylanoides by broth microdilution method; details: Dujonia zeylanoides; in short: as §1
Magnusiomyces capitatus = test: Antimicrobial activity against Dipodascus capitatus by broth microdilution method
Yarrowia lipolytica = test: Antimicrobial activity against Yarrowia lipolytica by broth microdilution method
Geotrichum candidum = test: Antimicrobial activity against Galactomyces geotrichum by broth microdilution method
[1] = tested on: Cryptococcus deneoformans; test: Antimicrobial activity against Cryptococcus neoformans var. neoformans by broth microdilution method
In short: (§2)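 Clinical isolates of nonfermentative yeasts, tested by broth microdilution following EUCAST recommendations. The only change from that method was a minor modification to improve growth.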

Trichosporon inkin = test: Antimicrobial activity against Trichosporon inkin by broth microdilution method
In short: (§3)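 Nonfermentative yeast clinical isolates (Rhodotorula, Trichosporon) tested by broth microdilution. The EUCAST yeast recommendations were followed strictly, with one minor modification to improve growth. MIC was read as the endpoint.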

Trichosporon ovoides = test: Antimicrobial activity against Trichosporon ovoides by broth microdilution method; in short: as §3
Naganishia albida = test: Antimicrobial activity against Cryptococcus albidus by broth microdilution method; in short: as §2
Ustilago = test: Antimicrobial activity against Ustilago spp by broth microdilution method
Papiliotrema laurentii = test: Antimicrobial activity against Cryptococcus laurentii by broth microdilution method; in short: as §2
Trichosporon = test: Antimicrobial activity against Trichosporon spp. by broth microdilution method; in short: as §3
Aspergillus flavus = test: Antimicrobial activity against Aspergillus flavus by broth microdilution method
In short: (§4)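 Clinical mould isolates, tested by broth microdilution using the AFST-EUCAST reference method for filamentous fungi. For echinocandins, the endpoint was the minimum effective concentration: the lowest drug concentration giving aberrant hyphal growth, read with an inverted microscope.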

Aspergillus niger = test: Antimicrobial activity against Aspergillus niger by broth microdilution method; in short: as §4
Aspergillus nidulans = test: Antimicrobial activity against Aspergillus nidulans by broth microdilution method; in short: as §4
Aspergillus sydowii = test: Antimicrobial activity against Aspergillus sydowii by broth microdilution method; in short: as §4
Aspergillus versicolor = test: Antimicrobial activity against Aspergillus versicolor by broth microdilution method; in short: as §4
Aspergillus ochraceus = test: Antimicrobial activity against Aspergillus ochraceus by broth microdilution method; in short: as §4
Aspergillus glaucus = test: Antimicrobial activity against Aspergillus glaucus by broth microdilution method; in short: as §4
Aspergillus = test: Antimicrobial activity against Aspergillus spp. by broth microdilution method; in short: as §4
Penicillium = test: Antimicrobial activity against Penicillium spp. by broth microdilution method
In short: (§5)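 Filamentous fungus clinical isolates tested by the AFST-EUCAST reference broth microdilution method for moulds. For echinocandins, the endpoint was the minimum effective concentration: the lowest drug concentration giving aberrant hyphal growth, read with an inverted microscope.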

Fusarium solani = test: Antimicrobial activity against Fusarium solani by broth microdilution method; in short: as §5
Acremonium sp. = test: Antimicrobial activity against Acremonium sp.by broth microdilution method; in short: as §4
Trichoderma = test: Antimicrobial activity against Trichoderma spp. by broth microdilution method; in short: as §5
Phialemonium curvatum = test: Antimicrobial activity against Phialemonium curvatum by broth microdilution method; details: Thyridium curvatum; in short: as §5
Fusarium equiseti = test: Antimicrobial activity against Fusarium equiseti by broth microdilution method; in short: as §4
Coprinellus domesticus = test: Antimicrobial activity against Hormographiella verticillata by broth microdilution method; in short: as §5
Aureobasidium pullulans = test: Antimicrobial activity against Aureobasidium pullulans by broth microdilution method
Hortaea werneckii = test: Antimicrobial activity against Hortaea werneckii by broth microdilution method
Lichtheimia corymbifera = test: Antimicrobial activity against Mycocladus corymbiferus by broth microdilution method; in short: as §5
Rhizopus arrhizus = test: Antimicrobial activity against Rhizopus oryzae by broth microdilution method; in short: as §5
Mucor = test: Antimicrobial activity against Mucor spp.by broth microdilution method; in short: as §5
Saksenaea vasiformis = test: Antimicrobial activity against Saksenaea vasiformis by broth microdilution method; in short: as §5
Exophiala jeanselmei = test: Antimicrobial activity against Exophiala jeanselmei by broth microdilution method

Work on CCCCCOc1ccc(-c2cc(-c3ccc(C(=O)N[C@H]4C[C@@H](O)[C@@H](O)NC(=O)[C@@H]5[C@@H](O)[C@@H](C)CN5C(=O)[C@H]([C@H](O)CC(N)=O)NC(=O)[C@H]([C@H](O)[C@@H](O)c5ccc(O)c(OS(=O)(=O)O)c5)NC(=O)[C@@H]5C[C@@H](O)CN5C(=O)[C@H]([C@@H](C)O)NC4=O)cc3)no2)cc1 [MICAFUNGIN] (X1-[Orn(4R-OH,5R-OH)]T[Hyp][hTyr(3S-OH,4S-OH,3'-OSO3H)][Gln(3R-OH)][Pro(3S-OH,4S-Me)]; lactam 1-C) yielded an MIC50 (Candida tropicalis) of 0.03 µg/mL (≈ 0.0236 µM), an MIC90 (Candida tropicalis) of 0.03 µg/mL (≈ 0.0236 µM) and an MIC50 (Nakaseomyces glabratus) of 0.03 µg/mL (≈ 0.0236 µM). The MIC90 (Nakaseomyces glabratus) was 0.03 µg/mL (≈ 0.0236 µM), the MIC50 (Pichia kudriavzevii) was 0.03 µg/mL (≈ 0.0236 µM) and the MIC90 (Pichia kudriavzevii) was 0.06 µg/mL (≈ 0.0472 µM). For the same compound, the MIC50 (Clavispora lusitaniae) was 0.03 µg/mL (≈ 0.0236 µM), the MIC90 (Clavispora lusitaniae) was 0.03 µg/mL (≈ 0.0236 µM) and the MIC50 (Diutina rugosa) was 0.03 µg/mL (≈ 0.0236 µM). The MIC90 (Diutina rugosa) was 0.12 µg/mL (≈ 0.0945 µM), the MIC50 (Debaryomyces hansenii) was 0.03 µg/mL (≈ 0.0236 µM) and the MIC90 (Debaryomyces hansenii) was 0.12 µg/mL (≈ 0.0945 µM). The MIC50 ([Candida] inconspicua) was 0.03 µg/mL (≈ 0.0236 µM), the MIC90 ([Candida] inconspicua) was 0.12 µg/mL (≈ 0.0945 µM) and the MIC50 ([Candida] zeylanoides) was 0.03 µg/mL (≈ 0.0236 µM). For the same compound, the MIC90 ([Candida] zeylanoides) was 0.12 µg/mL (≈ 0.0945 µM), the MIC50 (Magnusiomyces capitatus) was > 16 µg/mL and the MIC90 (Magnusiomyces capitatus) was > 16 µg/mL. The MIC50 (Yarrowia lipolytica) was 0.03 µg/mL (≈ 0.0236 µM), the MIC90 (Yarrowia lipolytica) was 1 µg/mL (≈ 0.787 µM) and the MIC50 (Geotrichum candidum) was > 16 µg/mL. The MIC90 (Geotrichum candidum) was > 16 µg/mL, the MIC50 [1] was > 16 µg/mL and the MIC90 [1] was > 16 µg/mL. For the same compound, the MIC50 (Trichosporon inkin) was > 16 µg/mL, the MIC90 (Trichosporon inkin) was > 16 µg/mL and the MIC50 (Trichosporon ovoides) was > 16 µg/mL. For the same compound, the MIC90 (Trichosporon ovoides) was > 16 µg/mL, the MIC50 (Naganishia albida) was > 16 µg/mL and the MIC90 (Naganishia albida) was > 16 µg/mL. The MIC50 (Ustilago) was > 16 µg/mL, the MIC90 (Ustilago) was > 16 µg/mL and the MIC50 (Papiliotrema laurentii) was > 16 µg/mL. For the same compound, the MIC90 (Papiliotrema laurentii) was > 16 µg/mL, the MIC50 (Trichosporon) was > 16 µg/mL and the MIC90 (Trichosporon) was > 16 µg/mL. The MIC50 (Aspergillus flavus) was > 16 µg/mL, the MIC90 (Aspergillus flavus) was > 16 µg/mL and the MIC50 (Aspergillus niger) was 0.03 µg/mL (≈ 0.0236 µM). The MIC90 (Aspergillus niger) was 0.06 µg/mL (≈ 0.0472 µM), the MIC50 (Aspergillus nidulans) was 0.03 µg/mL (≈ 0.0236 µM) and the MIC90 (Aspergillus nidulans) was > 16 µg/mL. It also gave an MIC50 (Aspergillus sydowii) of 0.03 µg/mL (≈ 0.0236 µM), an MIC90 (Aspergillus sydowii) of 0.03 µg/mL (≈ 0.0236 µM) and an MIC50 (Aspergillus versicolor) of 0.03 µg/mL (≈ 0.0236 µM). The MIC90 (Aspergillus versicolor) was 0.06 µg/mL (≈ 0.0472 µM), the MIC50 (Aspergillus ochraceus) was 0.06 µg/mL (≈ 0.0472 µM) and the MIC90 (Aspergillus ochraceus) was 0.25 µg/mL (≈ 0.197 µM). It also gave an MIC50 (Aspergillus glaucus) of 0.06 µg/mL (≈ 0.0472 µM), an MIC90 (Aspergillus glaucus) of 0.25 µg/mL (≈ 0.197 µM) and an MIC50 (Aspergillus) of 0.06 µg/mL (≈ 0.0472 µM). For the same compound, the MIC90 (Aspergillus) was 0.25 µg/mL (≈ 0.197 µM), the MIC50 (Penicillium) was 0.03 µg/mL (≈ 0.0236 µM) and the MIC90 (Penicillium) was 0.06 µg/mL (≈ 0.0472 µM). For the same compound, the MIC50 (Fusarium solani) was > 16 µg/mL, the MIC90 (Fusarium solani) was > 16 µg/mL and the MIC50 (Acremonium sp.) was 0.12 µg/mL (≈ 0.0945 µM). For the same compound, the MIC90 (Acremonium sp.) was 0.25 µg/mL (≈ 0.197 µM), the MIC50 (Trichoderma) was > 16 µg/mL and the MIC90 (Trichoderma) was > 16 µg/mL. For the same compound, the MIC50 (Phialemonium curvatum) was > 16 µg/mL, the MIC90 (Phialemonium curvatum) was > 16 µg/mL and the MIC50 (Fusarium equiseti) was > 16 µg/mL. The MIC90 (Fusarium equiseti) was > 16 µg/mL, the MIC50 (Coprinellus domesticus) was > 16 µg/mL and the MIC90 (Coprinellus domesticus) was > 16 µg/mL. The MIC50 (Aureobasidium pullulans) was 0.03 µg/mL (≈ 0.0236 µM), the MIC90 (Aureobasidium pullulans) was 0.06 µg/mL (≈ 0.0472 µM) and the MIC50 (Hortaea werneckii) was 0.03 µg/mL (≈ 0.0236 µM). For the same compound, the MIC90 (Hortaea werneckii) was 0.06 µg/mL (≈ 0.0472 µM), the MIC50 (Lichtheimia corymbifera) was > 16 µg/mL and the MIC90 (Lichtheimia corymbifera) was > 16 µg/mL. For the same compound, the MIC50 (Rhizopus arrhizus) was > 16 µg/mL, the MIC90 (Rhizopus arrhizus) was > 16 µg/mL and the MIC50 (Mucor) was > 16 µg/mL. For the same compound, the MIC90 (Mucor) was > 16 µg/mL, the MIC50 (Saksenaea vasiformis) was > 16 µg/mL and the MIC90 (Saksenaea vasiformis) was > 16 µg/mL. For the same compound, the MIC50 (Exophiala jeanselmei) was 0.03 µg/mL (≈ 0.0236 µM) and the MIC90 (Exophiala jeanselmei) was 0.06 µg/mL (≈ 0.0472 µM).
